# Laboratory results reported in ChEMBL document CHEMBL4038291, “Discovery of novel benzothienoazepine derivatives as potent inhibitors of respiratory syncytial virus” (Bioorg Med Chem Lett, 2017).
# Activity calls are given as the source filed them. No cut-off for these calls is given here.
# Experiments:
# [1] = Cytotoxicity against human Hep2 cells; assay type: cell-based; conditions: HEp-2 cells
# [2] = Inhibition of RSV A2 RNA-directed RNA polymerase L infected in human Hep2 cells assessed as reduction in virus-induced cytopathic effect measured after 5 days by resazurin dye based fluorescence assay; assay type: cell-based; conditions: human respiratory syncytial virus, HEp-2, 120 h
# Procedure, shortened: (§1)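 Read-out is cytopathic effect of RSV infection in HEp-2 cells. IC50 is the concentration reducing CPE by 50%. Values averaged from 2 experiments.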
# [3] = Inhibition of Respiratory syncytial virus B WST RNA-directed RNA polymerase L infected in human Hep2 cells assessed as reduction in virus-induced cytopathic effect measured after 6 days by resazurin dye based fluorescence assay; assay type: cell-based; conditions: HEp-2, 144 h; procedure, shortened: as §1
# [4] = test system: Human respiratory syncytial virus A2; assay: Inhibition of Respiratory syncytial virus A2 RNA-directed RNA polymerase L by luciferase reporter-based RSV minigenome assay
# [5] = target: T1, Protein M2-1 (Human respiratory syncytial virus A (strain A2)) (UniProt P04545); assay: Inhibition of Respiratory syncytial virus A2 M2-1 by luciferase reporter-based RSV minigenome assay
# T1 sequence (whole entry): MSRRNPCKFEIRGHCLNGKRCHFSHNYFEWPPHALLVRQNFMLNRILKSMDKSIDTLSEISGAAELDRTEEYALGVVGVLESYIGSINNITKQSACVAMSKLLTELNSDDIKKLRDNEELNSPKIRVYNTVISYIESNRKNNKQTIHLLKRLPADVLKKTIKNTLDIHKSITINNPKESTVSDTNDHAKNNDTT
# [6] = test system: Human respiratory syncytial virus A strain Long; assay: Antiviral activity against human respiratory syncytial virus A strain long infected in cotton rat assessed as reduction in lung viral load administered intranasally pretreated for 4 hrs followed by viral infection measured after 4 days by plaque assay; assay type: functional
# [7] = test system: Human respiratory syncytial virus A strain Long; assay: Antiviral activity against human respiratory syncytial virus A strain long infected in cotton rat assessed as reduction in NS1 expression administered intranasally pretreated for 4 hrs followed by viral infection measured after 4 days by RT-qPCR analysis; assay type: functional
# [8] = Antiviral activity against human respiratory syncytial virus A strain long infected in cotton rat assessed as reduction in plaque forming units in lungs at 0.33 to 3.3 mg/ml administered intranasally pretreated for 4 hrs followed by viral infection measured after 4 days; assay type: functional
# Phosphoprotein = Phosphoprotein (Human respiratory syncytial virus A (strain A2), UniProt P03421); assay: (§2) Inhibition of Respiratory syncytial virus A2 protein P by luciferase reporter-based RSV minigenome assay
# Sequence of Phosphoprotein (P03421 whole entry): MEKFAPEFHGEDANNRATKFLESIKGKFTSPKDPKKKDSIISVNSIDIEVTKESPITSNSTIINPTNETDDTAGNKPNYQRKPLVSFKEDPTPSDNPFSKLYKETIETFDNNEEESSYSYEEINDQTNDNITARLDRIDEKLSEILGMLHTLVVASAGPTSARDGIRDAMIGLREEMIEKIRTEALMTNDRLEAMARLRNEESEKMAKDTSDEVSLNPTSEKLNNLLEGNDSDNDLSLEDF
# [9] = target: Phosphoprotein (Human respiratory syncytial virus A (strain A2)) (UniProt P03421); assay: as §2
# Sequence of Phosphoprotein (Human respiratory syncytial virus A (strain A2)) (P03421 whole entry): as above
# Nucleoprotein = target: T2, Nucleoprotein (Human respiratory syncytial virus A (strain A2), UniProt P03418); assay: (§3) Inhibition of Respiratory syncytial virus A2 protein N by luciferase reporter-based RSV minigenome assay
# T2 sequence (P03418 whole entry): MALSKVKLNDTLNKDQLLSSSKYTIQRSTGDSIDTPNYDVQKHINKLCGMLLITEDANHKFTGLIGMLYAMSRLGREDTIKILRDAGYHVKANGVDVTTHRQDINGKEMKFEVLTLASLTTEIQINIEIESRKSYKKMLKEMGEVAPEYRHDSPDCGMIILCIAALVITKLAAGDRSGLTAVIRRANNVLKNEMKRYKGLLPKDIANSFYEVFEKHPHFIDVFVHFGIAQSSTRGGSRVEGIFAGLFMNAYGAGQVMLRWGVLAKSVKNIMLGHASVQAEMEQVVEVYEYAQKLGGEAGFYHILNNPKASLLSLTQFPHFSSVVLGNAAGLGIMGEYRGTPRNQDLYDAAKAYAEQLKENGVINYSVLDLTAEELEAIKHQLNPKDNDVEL
# [10] = target: T3, Nucleoprotein (Human respiratory syncytial virus A (strain A2)) (UniProt P03418); assay: as §3
# T3 sequence (whole entry): T2 sequence (P03418 whole entry)
# [11] = test system: Human respiratory syncytial virus A2; assay: Antiviral activity against Respiratory syncytial virus A2 infected in human Hep2 cells at 0.001 to 3.125 ug/ml after 6 passages; assay type: functional, cell-based
Compound,CC50 [1] [nM],IC50 [2] [nM],IC50 [3] [nM],other results
O=C(Nc1ccc(C(=O)N2CCc3cc(-c4nc5ccccc5o4)sc3-c3ccccc32)cc1)c1cccnc1N1CC2(CCOCC2)C1,> 14900,56,> 1500,
O=C(Nc1ccc(C(=O)N2CCc3cc(-c4nc5c(F)cccc5[nH]4)sc3-c3ccccc32)cc1)c1cccnc1N1CC2(CCOCC2)C1,> 14600,1.6,90.9,
Cc1cnc(N2CC3(CCOCC3)C2)c(C(=O)Nc2ccc(C(=O)N3CCc4cc(-c5nc6ccccc6[nH]5)sc4-c4ccccc43)cc2)c1,> 14600,0.5,5.2,
Cc1cnc(N2CC3(CCOCC3)C2)c(C(=O)Nc2ccc(C(=O)N3CCc4cc(-c5cc6ccccn6n5)sc4-c4ccccc43)cc2)c1,> 14600,0.7,8.1,
Cc1ccnc(N2CC3(CCOCC3)C2)c1C(=O)Nc1ccc(C(=O)N2CCc3cc(-c4nc5ccccc5[nH]4)sc3-c3ccccc32)cc1,,,> 1470,
O=C(Nc1ccc(C(=O)N2CCc3cc(-c4nc5ccccc5[nH]4)sc3-c3ccccc32)cc1)c1cccnc1N1CC2(CCOCC2)C1,> 14900,0.8,59.8,
O=C(Nc1ccc(C(=O)N2CCc3cc(-c4nc5cncnc5[nH]4)sc3-c3ccccc32)cc1)c1cccnc1N1CC2(CCOCC2)C1,> 14900,13.1,> 1500,
O=C(Nc1ccc(C(=O)N2CCc3cc(-c4nc5c(Cl)cccc5[nH]4)sc3-c3ccccc32)cc1)c1cccnc1N1CC2(CCOCC2)C1,> 14200,0.8,30.7,
N#Cc1cccc2[nH]c(-c3cc4c(s3)-c3ccccc3N(C(=O)c3ccc(NC(=O)c5cccnc5N5CC6(CCOCC6)C5)cc3)CC4)nc12,> 14400,0.6,69,
O=C(Nc1ccc(C(=O)N2CCc3cc(-c4nc5ccccc5[nH]4)sc3-c3ccccc32)cc1)c1ccc(C(F)(F)F)nc1N1CC2(CCOCC2)C1,> 13600,7.3,> 1360,
Cc1cccc2[nH]c(-c3cc4c(s3)-c3ccccc3N(C(=O)c3ccc(NC(=O)c5cccnc5N5CC6(CCOCC6)C5)cc3)CC4)nc12,> 14600,0.6,52.9,
N#Cc1ccc2[nH]c(-c3cc4c(s3)-c3ccccc3N(C(=O)c3ccc(NC(=O)c5cccnc5N5CC6(CCOCC6)C5)cc3)CC4)nc2c1,> 14400,0.5,162,
Cc1cnc(N2CC3(CCOCC3)C2)c(C(=O)Nc2ccc(C(=O)N3CCc4cc(-c5cn6ccccc6n5)sc4-c4ccccc43)cc2)c1,> 14600,1.8,14.4,
O=C(Nc1ccc(C(=O)N2CCc3cc(-c4nc5cc(C(F)(F)F)ccc5[nH]4)sc3-c3ccccc32)cc1)c1cccnc1N1CC2(CCOCC2)C1,> 13600,3.1,> 1360,
O=C(Nc1ccc(C(=O)N2CCc3cc(-c4nc5cc(Cl)ccc5[nH]4)sc3-c3ccccc32)cc1)c1cccnc1N1CC2(CCOCC2)C1,> 14200,1.6,161,
O=C(Nc1ccccc1)c1cc2c(s1)-c1ccccc1N(C(=O)c1ccc(NC(=O)c3cccnc3N3CC4(CCOCC4)C3)cc1)CC2,> 14900,0.5,283,
O=C(Nc1ccc(C(=O)N2CCc3cc(-c4nc5c(C(F)(F)F)cccc5[nH]4)sc3-c3ccccc32)cc1)c1cccnc1N1CC2(CCOCC2)C1,> 13600,0.6,38.8,
O=C(NC1CC1)c1cc2c(s1)-c1ccccc1N(C(=O)c1ccc(NC(=O)c3cccnc3N3CC4(CCOCC4)C3)cc1)CC2,6410,2.2,286,
O=C(Nc1ccc(C(=O)N2CCc3cc(-c4nc5cnccc5[nH]4)sc3-c3ccccc32)cc1)c1cccnc1N1CC2(CCOCC2)C1,> 14900,7.6,844,
Cc1ccc(C(=O)Nc2ccc(C(=O)N3CCc4cc(-c5nc6ccccc6[nH]5)sc4-c4ccccc43)cc2)c(N2CC3(CCOCC3)C2)n1,> 14600,0.3 to 0.8,5.2 to 13.1,
CCc1cnc(N2CC3(CCOCC3)C2)c(C(=O)Nc2ccc(C(=O)N3CCc4cc(-c5nc6ccccc6[nH]5)sc4-c4ccccc43)cc2)c1,> 14300,0.7,13.3,
Cc1cnc(N2CC3(CCOCC3)C2)c(C(=O)Nc2ccc(C(=O)N3CCc4cc(-c5nc(C)c(C)[nH]5)sc4-c4ccccc43)cc2)c1,> 15100,1.6,6.2,
Cc1cnc(N2CC3(CCOCC3)C2)c(C(=O)Nc2ccc(C(=O)N3CCc4cc(-c5nc6cccc(F)c6[nH]5)sc4-c4ccccc43)cc2)c1,> 14300,1.4,2.1,inhibition [4]: Dose-dependent effect; inhibition [5]: Dose-dependent effect; Activity [6]: Active; Activity [7]: Dose-dependent effect; Activity [8]: <2.3 log10PFU; IC50 (Phosphoprotein): 2 nM; inhibition [9]: Dose-dependent effect; IC50 (Nucleoprotein): 2 nM; inhibition [10]: Dose-dependent effect; Activity [11]: inactive
COc1ccc(C(=O)Nc2ccc(C(=O)N3CCc4cc(-c5nc6ccccc6[nH]5)sc4-c4ccccc43)cc2)c(N2CC3(CCOCC3)C2)n1,> 14300,0.5,37.8,
CC(C)c1cnc(N2CC3(CCOCC3)C2)c(C(=O)Nc2ccc(C(=O)N3CCc4cc(-c5nc6ccccc6[nH]5)sc4-c4ccccc43)cc2)c1,> 14100,5.7,> 1410,
Cc1cnc(N2CC3(CCOCC3)C2)c(C(=O)Nc2ccc(C(=O)N3CCc4cc(-c5ncc(C)[nH]5)sc4-c4ccccc43)cc2)c1,> 15500,0.7,3.3,
O=C(Nc1ccc(C(=O)N2CCc3cc(-c4cc5ccccc5[nH]4)sc3-c3ccccc32)cc1)c1cccnc1N1CC2(CCOCC2)C1,> 15000,1.5,1020,
